Compounds with a hit are over-represented: about 2% of the library has one in this group of screens.
RBBP9 inhibitor: inhibitors of human serine hydrolase RBBP9; inhibition, % at 7.94 µM; recombinant RBBP9, FP-Rh probe fluorescence polarization; hit rate 0.2% among 220,000;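 active = inhibition above the campaign mean of all tested compounds plus 3 SD, cut at about 14% in these data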;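 also: plate controls were DMSO wells with RBBP9 for no effect and wells lacking RBBP9 protein for full effect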
Target sequence (O75884 whole entry, looked up): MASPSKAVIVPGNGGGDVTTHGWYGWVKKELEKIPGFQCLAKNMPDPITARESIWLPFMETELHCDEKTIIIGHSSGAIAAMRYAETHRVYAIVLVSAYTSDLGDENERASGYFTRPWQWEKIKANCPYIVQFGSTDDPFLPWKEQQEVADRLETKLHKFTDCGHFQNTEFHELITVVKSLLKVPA
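Test system – recombinant human RBBP9 · Input – RBBP9 2.5 µM in dispensing solution, pre-mixing · Medium – Tris buffer pH 8.0, NaCl, Pluronic · Schedule – preincubation 30 min plus labeling 45 min at 25 °C · Measured by – fluorescence polarization · Measure – % inhibition · Controls – DMSO and no-protein wells · Replicates – one well per compound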
M18AAP inhibitor: blocks P. falciparum M18 aspartyl aminopeptidase; inhibition, % at 7.35 µM; AID 1822; hit rate 1.2% among 290,000; recombinant PfM18AAP, H-Glu-NHMec fluorogenic cleavage;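 active = inhibition above the campaign mean inhibition over all tested compounds plus 3 SD, cut at about 28% in these data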;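 also: 0% = plate median of test compound wells and 100% = 2 mM ZnCl2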
zVAD death inh: blocks zVAD induced death of L929 cells; L929 zVAD necroptosis rescue, ATP luminescence, 24 h; with zVAD 60 µM; AID 1377; hit rate 0.38% among 220,000; viability rescue, % at 10 µM;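 active = activation, scaled between plate controls, above about 75%, limit read from the data; inactive = activation under that limit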;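 also: 0% = zVAD with DMSO and 100% = DMSO alone without zVAD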
TNF necrop inh: inhibitors of TNF-alpha induced necroptosis in Jurkat FADD-/- cells; Jurkat FADD-/- TNF necroptosis rescue, ATP luminescence, 24 h; 0 = TNF only, 100 = no-TNF cells; activation (protection from cell death), % at 10 µM; hit rate 0.068% among 220,000;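 active = activation, meaning protection from cell death, of at least 50% relative to plate controls; inactive = activation below 50%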;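 also: necroptosis triggered by 40 ng/mL TNF-alpha added together with compound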
Hep lipid drop: hepatic lipid droplet formation modulation; AML12 mouse hepatocytes, oleate lipid droplets, BODIPY imaging; inhibition, % at 6.5 µM; hit rate 0.4% among 240,000;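 active = lipid droplet intensity inhibited by at least 50%, with more than 500 cells counted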
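Material: mouse AML12 hepatocyte cell line, fixed after treatment; Timing: compound with oleate, overnight; Technique: high-content imaging of BODIPY-stained droplets and DAPI nuclei; Probe or stimulus: oleate, 100 µM final; Dosing: compound at 6.5 µM only.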
TbHK1 inh: blocks Trypanosoma brucei hexokinase 1 activity | recombinant TbHK1, G6PDH-coupled NADH A340 | inhibition, % at 10 µM | hit rate 0.11% among 220,000;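 active = inhibition of 50% or more in the single-dose primary screen; inactive = inhibition below 50%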
zVAD death conf: confirmed blocker of zVAD induced death in L929 cells; hit rate 16% among 760; activation (protection from necroptosis), % at 10 µM; L929 zVAD-induced necroptosis rescue, ATP luminescence, 24 h; shares compounds with zVAD death inh;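 active = mean protection from necroptosis of at least 50% over duplicate tests; inactive = mean protection below 50%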;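 also: 0% = cells with zVAD alone and 100% = vehicle cells without zVAD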
Starred values were filed as active, the others as inactive; u = inconclusive; x = not tested or not shown; ! = not confirmed by another sample.

SMILES	RBBP9 inhibitor	M18AAP inhibitor	zVAD death inh	TNF necrop inh	Hep lipid drop	TbHK1 inh	zVAD death conf
CCN1CCN(Cc2ccc(NC(=O)c3ccc(C)c(NC(=O)c4ccnnc4)c3)cc2C(F)(F)F)CC1	x	x	76*	5	-18	-2	56*
Cc1sc2c(c1C)C(=O)NC(c1ccccc1F)N2 (stereo unspecified)	-1	11	0	-3	-23	-17	x
COC(CNC(=O)c1ccc2c(c1)ncn2-c1cccc(F)c1)OC	-6	2	76*	1	-1	-3	38
CCN(c1ccccc1)S(=O)(=O)c1cc(C(=O)O)ccc1C	-6	4	0	0	x	17	x
COc1ccc(-c2cnc(N)nc2-c2ccc(OC)cc2O)cc1	-6	0	92*	1	x	-11	8
CN1C(=O)/C(=C\C(=O)c2cccs2)c2ccccc21	-5	21	86*	-9	29	-12	2
COc1ccc(NC(=O)CN(c2ccc(F)cc2)S(=O)(=O)c2ccccc2)c(OC)c1	x	5	x	x	-27	x	x
CC(=O)Nc1ccc(-c2csc(Nc3cc(C)ccn3)n2)cc1	12	-10	9	-1	7	-1	x
CCN1CCN(Cc2ccc(NC(=O)c3cc(NC(=O)c4cnn(-c5ccccc5)c4N)cc(OC)c3)cc2C(F)(F)F)CC1	x	x	80*	-26	14	3	81*
O=C(Nc1cccc(Cl)c1)Nc1nccs1	-9	3	82*!	11	-15	-5	11
CCOC(=O)c1ccc(NC(=O)Nc2ccn(C)n2)cc1	-7	4	86*	1	14	7	40
CCC(=O)Nc1nc2cc(OC)ccc2s1	1	-2	88*	-2	x	-3	29
CCN(CC)CCC#CC(O)(c1ccccc1)C1CCCCC1 (stereo unspecified)	-8	-2	-2	3	8	2	x
NS(=O)(=O)c1cccc(NC(=O)Nc2ccc(Cl)cc2)c1	-2	-5	75*	1	-3	1	3
O=[N+]([O-])c1ccc(/C=N/Nc2ncc(-c3ccccc3)cn2)cc1	-4	0	79*	1	1	-10	2
Cc1nnc(SCC(=O)Nc2cc(C(C)(C)C)nn2-c2ccccc2)s1	3	-3	2	4	-12	36	x
Cc1ccc(C(=O)Sc2cccccc2=O)cc1	x	2	x	x	u	x	x
O=c1nc2ccccc2c2n1CC(CN1CCN(c3ccccc3F)CC1)N2 (stereo unspecified)	-1	2	1	-7	x	15	x
CC1=C(C(=O)OCC2CCCO2)C(c2coc3ccccc3c2=O)C2=C(CCCC2=O)N1 (stereo unspecified)	-2	3	0	0	2	-13	x
CCCc1cc(=O)oc2cc(OC(C)C(=O)NC3CC(C)(C)NC(C)(C)C3)ccc12 (stereo unspecified)	x	-2	x	x	-6	x	x
O=S(=O)(Nc1cccc2ncccc12)c1cccs1	-10	1	79*	5	-4	13	40
CC(=O)Nc1ccc(/C=N/Nc2nc3ccccc3[nH]2)cc1	-6	3	88*	-3	-6	-62	2
O=C(CCn1cccc1)NCCc1ccc(Cl)cc1	-10	5	0	2	x	6	x
Cc1ccc(CNC(=O)N2CCN(C)CC2)cc1	-11	-1	0	1	-23	3	x
CC(C)=CC(=O)Nc1nc2ccc([N+](=O)[O-])cc2s1	-6	3	77*	-5	x	-2	38
SMILES	RBBP9 inhibitor	M18AAP inhibitor	zVAD death inh	TNF necrop inh	Hep lipid drop	TbHK1 inh	zVAD death conf
O=C(CN1CCOCC1)Nc1nc2ccc(Br)cc2s1	-6	-1	77*	4	3	-5	16
O=C(Nc1ccccc1C(=O)NC(Cc1ccccc1)C(=O)NC1CCCCC1)c1ccccc1 (stereo unspecified)	-7	-11	0	3	-8	16	x
Cc1ccc2nc(SCC(=O)NNC(=O)c3ccccc3)[nH]c2c1	-3	0	0	2	-5	-5	x
Oc1ccc(Nc2nnc(-c3ccc(O)cc3)c3ccccc23)cc1	-4	12	81*	-2	1	-9	1
CC1=NN(c2ccccc2)C(=O)/C1=C\c1cc(C)n(-c2ccccc2)c1C	-8	-8	88*	3	0	-11	2
Cc1ccc(/C=C2/SC(=S)N(CC(=O)Nc3ncc(Cc4ccc(C)cc4)s3)C2=O)cc1	-8	2	75*	-1	x	-11	0
COC(=O)c1ccc(/C=N/Nc2nc3ccccc3[nH]2)cc1	1	8	82*	16	10	-23	8
COc1ccc(CCC(=O)N(C)CC(=O)Nc2cc(C)ccc2C)cc1	-6	-3	0	0	-3	10	x
COc1cc(OC)cc(C(=O)Oc2ccc(/C=N/Nc3nc4ccccc4s3)cc2OC)c1	-7	6	77*	3	-2	-29	5
C(=N\Nc1nc2ccccc2[nH]1)/c1ccc2c(c1)OCO2	-12	29*	79*	19	10	-47	9
COc1ccc(C(=O)OCC(=O)NC(=O)NC(C)C)cc1OC	-10	-3	77*	0	1	0	1
CCc1ccc(CNC(=O)CCCn2c(=O)c3cccn3c3cccnc32)cc1	x	-6	x	x	3	x	x
CC(C)Oc1cccc(-c2cc(C(=O)NC(=S)N(C)c3ccccc3C(=O)O)c3ccccc3n2)c1	0	5	2	2	7	21	x
Cc1cc(=O)oc2cc(OCC(=O)NC3CCN(Cc4ccccc4)CC3)ccc12	x	-11	x	x	-8	x	x
C/C(=N/N=C(/C)c1cccs1)c1cccs1	x	7	x	x	5	x	x
Cc1ccc(C)c(S(=O)(=O)N2CCN(C(=O)c3cccnc3)CC2)c1	x	3	x	x	-4	x	x
CCOC(=O)Nc1ccc2c(c1)ncn2C1CCCCC1	-9	-2	84*	1	0	-3	17
COc1ccc2nc(NC(=O)CCc3cc(OC)c(OC)c(OC)c3)sc2c1	9	1	88*	6	6	-6	4
Cc1ccc(NC(=O)c2noc3c2CCCCC3)cc1	-7	1	82*	2	x	-3	2
CCc1nnc(NC(=O)C2CC(=O)N(CCc3ccc(F)cc3)C2)s1 (stereo unspecified)	x	3	x	x	-10	x	x
COc1ccc(Nc2nnc(-c3ccc(O)cc3)c3ccccc23)cc1	-1	-6	75*	-7	1	-6	39
CCCN(CCC)CCNC(=O)c1cc2c(=O)n(C)c3ccccc3c2n1C	-3	1	78*	5	-12	-5	33
COc1cc(/C=N/Nc2ccc(C(F)(F)F)cn2)ccc1O	-5	-6	79*	45	14	-30	93*
Cc1ccc(NC(=O)ON=C2CCCC2)cc1	-1	4	0	1	12	32	x
CCOC(=O)c1sc2nc(N3CCCC3)c3c(c2c1N)CC(C)(C)OC3	-1	7	0	4	x	-1	x
CC1CCC/C=C/C(=O)c2c(O)cc(O)cc2CC(=O)O1 (stereo unspecified)	x	x	84*	-26	-2	-37	33
